An excerpt weighted towards active compounds, which were near 3.8% of everything screened.
Kir21 inh – Kir2.1 (mouse) channel inhibition. P35561. HEK293-Kir2.1, FluxOR thallium flux fluorescence; hits give low values. B-score at 10 µM. 0.85% of 310,000 active;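 active means fluorescence ratio B-score at or below minus 3 SD of library scores, with starting-brightness B-score within 2 SD, cut at about -4.2 in these data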;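 further: channel flux triggered by added potassium and thallium sulfate stimulus; B-score of peak minus minimum fluorescence over baseline after thallium stimulus; more negative B-score means stronger Kir2.1 block with less thallium influx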
Target sequence (P35561 whole entry, looked up): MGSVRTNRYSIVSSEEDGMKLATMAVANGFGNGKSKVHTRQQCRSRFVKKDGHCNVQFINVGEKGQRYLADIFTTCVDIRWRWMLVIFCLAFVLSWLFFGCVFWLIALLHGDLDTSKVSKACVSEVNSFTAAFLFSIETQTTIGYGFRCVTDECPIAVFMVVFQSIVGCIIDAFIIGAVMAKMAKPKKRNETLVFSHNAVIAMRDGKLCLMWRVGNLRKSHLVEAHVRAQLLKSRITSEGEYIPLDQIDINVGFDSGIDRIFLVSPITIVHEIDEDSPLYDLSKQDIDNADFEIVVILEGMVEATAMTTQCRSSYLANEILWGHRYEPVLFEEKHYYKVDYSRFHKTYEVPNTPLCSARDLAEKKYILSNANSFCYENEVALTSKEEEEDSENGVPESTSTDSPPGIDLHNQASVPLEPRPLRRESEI
KCNK9 block – human KCNK9 channel inhibition; Q9NPC2; HEK293 KCNK9, FluxOR thallium flux fluorescence; hits give low values; B-score at 10 µM; 1.2% of 310,000 active; AID 488922;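 active means ratio B-score over 3 SD below the library mean, with starting fluorescence within 5 SD of its mean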;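 further: negative B-score means less thallium flux so channel inhibition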
hERG rescue – hERG (human) protection from proarrhythmic block; CHO-hERG, FluxOR thallium flux, dofetilide IC70 present; activation (rescue from dofetilide block), less the hit threshold, % at 10 µM; 0.51% of 310,000 active;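 active means activation above the mean of controls blocked by dofetilide plus 5 SD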;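 further: thallium influx through hERG after potassium depolarization seen as dye fluorescence rise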
KCNQ1 pot – potentiates or activates the human KCNQ1 potassium channel. CHO-K1 KCNQ1, thallium flux FluxOR fluorescence; hits give high values. B-score at 10 µM. P51787. 0.35% of 310,000 active;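 active means fluorescence ratio B-score, a plate-corrected score, at least three library SD, with initial intensity B-score within 5 SD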
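System: Stable KCNQ1 CHO-K1 line | Incubation: 90 min dye loading and 20 min compound exposure, both at room temperature | Measure: Ratio B score | Medium: Assay buffer for compound exposure, DMSO matched across wells | Compound dosing: Single-concentration screen | Probe or stimulus: K+/Tl+ depolarizing stimulus | Measured by: Kinetic FluxOR fluorescence, 10 s baseline plus 110 s post-stimulus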
KCNK3 block – human KCNK3 channel inhibition, primary screen. O14649. CHO-KCNK3 thallium flux, FluxOR fluorescence; hits give low values. B-score at 10 µM. 0.84% of 340,000 active. AID 602410;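 active means B-score under library mean minus 4 SD, starting fluorescence ratio at most library mean plus 5 SD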;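 further: more negative B-score means stronger inhibition of thallium flux through KCNK3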
KCNQ1 inh – inhibitors of human KCNQ1 potassium channel; 1.3% of 310,000 active; B-score at 10 µM; P51787; CHO-K1 KCNQ1, FluxOR thallium flux fluorescence; hits give high values;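 active means compounds whose thallium flux B-score, printed positive for inhibition, exceeds three library SD while starting fluorescence stays within three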;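 further: channel opened by potassium depolarization with thallium stimulus after 20 min compound exposure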
KCNQ1 inh valid – human KCNQ1 channel inhibition, validation assay | KCNQ1 cell line, FluxOR thallium flux fluorescence | AID 588353 | shares compounds with KCNQ1 inh | 93% of 1,600 active | inhibition, % at 10 µM;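 active means primary screen active, with duplicate mean exceeding buffer control mean plus 3 SD of buffer wells, cut at about 28% in these data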;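 further: 0% = buffer control ratio and 100% = XE991 inhibitor control ratio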
CHO KCNQ1 ctr – counter-screen for KCNQ1 inhibitors: effect in parental CHO cells; shares compounds with KCNQ1 inh; parental CHO-K1, FluxOR thallium flux fluorescence ratio; hits give low values; zero means no signal rise above baseline; fluorescence ratio (Tl flux) at 10 µM; AID 588366; 21% of 1,600 active;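 active means mean of duplicate thallium-flux fluorescence ratios in parental host cells more than 5 SD below the buffer control mean, cut at about 0.38 in these data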;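 further: ratio is peak minus minimum fluorescence divided by baseline fluorescence; actives read low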
KCNQ1 APC inh – confirmation of human KCNQ1 potassium channel inhibitors by electrophysiology. shares compounds with KCNQ1 inh. KCNQ1-CHO cells, automated patch clamp current. calls only at 10 µM. 20% of 490 active;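 active means KCNQ1 current drop exceeding 3 SD of negative control wells, seen in both duplicate runs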;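 further: steady state current during a 2 s step from -80 to +40 mV; negative values mean current inhibition and positive values mean potentiation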
KCNQ2 inh – KCNQ1 inhibitor that also blocks rat KCNQ2 channel; inhibition, % at 10 µM; 71% of 1,600 active; KCNQ2 cells, FluxOR thallium flux fluorescence; shares compounds with KCNQ1 inh;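 active means mean percent inhibition of the KCNQ2 thallium signal more than 5 SD above the buffer-only control wells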;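 further: KCNQ2 expressed in CHO cells; 0% = buffer control wells and 100% = XE-991 inhibitor control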
KCNQ1-KCNE1 inh – KCNQ1 inhibitor that also blocks human KCNQ1/KCNE1 channel; shares compounds with KCNQ1 inh; KCNQ1/KCNE1 cells, FluxOR thallium flux fluorescence; inhibition, % at 10 µM; 77% of 1,600 active; AID 652147;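 active means mean percent inhibition of duplicate wells above the buffer-only control mean plus 3 SD of those controls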;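 further: 0% = buffer only wells and 100% = XE-991 inhibitor control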
Numbers without * were called inactive; i = inactive; · = not tested or not shown; + = active, no number.

SMILES	Kir21 inh	KCNK9 block	hERG rescue	KCNQ1 pot	KCNK3 block	KCNQ1 inh	KCNQ1 inh valid	CHO KCNQ1 ctr	KCNQ2 inh	KCNQ1-KCNE1 inh	others
c1ccc(-c2nc(N3CCOCC3)sc2-c2ccccc2)cc1	1.2	i	-7	i	i	8*	99*	0.41	100%*	162%*	KCNQ1 APC inh=i
CC(C)Oc1ccc(S(=O)(=O)N2CCOCC2)cc1NC(=O)C1COc2ccccc2O1 (configuration not stated)	·	·	·	·	i	·	·	·	·	·
COc1ccc2oc(=O)cc(-c3cc4cccc(OC)c4o3)c2c1	-0.43	i	-5	i	i	i	·	·	·	·
CCC(C(=O)OCC(=O)Nc1cc(Cl)cc(Cl)c1)c1ccccc1 (configuration not stated)	0.03	i	-3	i	i	11*	114*	0.34*	114%*	52%*
COc1ccc(S(=O)(=O)N2CCCOC2CNC(=O)C(=O)NCCCN2CCOCC2)cc1 (configuration not stated)	0.54	i	-5	i	i	i	·	·	·	·
O=C(NCc1ccccn1)C1CCCN(S(=O)(=O)c2cc(Cl)ccc2Cl)C1 (configuration not stated)	·	·	·	·	i	·	·	·	·	·
CCn1c(Cn2nnc(-c3ccccc3)n2)nnc1SCC(=O)Nc1cccc(C(C)=O)c1	-2.4	i	-4	i	i	i	·	·	·	·
CCCn1ncc(CN2CCN(Cc3ccc(C)o3)C(CCO)C2)c1C (configuration not stated)	-1.9	i	-12	i	i	i	·	·	·	·
Clc1cccc(Cl)c1/C=C/c1nc2ccccc2[nH]1	-0.48	i	-19	i	-8.8*	14*	121*	0.46	93%*	130%*
O=C(CNC(=O)c1ccccc1)OCCOc1cccc(Cl)c1	0.52	i	-16	i	i	i	·	·	·	·
O=S(=O)(Nc1c(O)ccc2ccccc12)c1cccc2ccccc12	2.1	i	-20	i	i	11*	32*	0.47	i	90%*
O=C(NC(NC1CCS(=O)(=O)C1)C(Cl)(Cl)Cl)c1ccc(Br)cc1 (configuration not stated)	0	i	-14	i	i	10*	64*	0.51	88%*	36%*
Cc1cccc(Cn2c(C(C)(C)C)cc3cccnc32)c1	-5.1*	i	-10	i	i	8*	64*	0.45	67%*	i
Cc1ccccc1NC(=O)Nc1ccc(C(F)(F)F)cc1	0.56	i	-5	i	i	6*	134*	0.55	101%*	i	KCNQ1 APC inh=i
Cc1sc(NC(=O)c2ccccc2)c(C(c2ccc(Cl)cc2)N2CCN(CCO)CC2)c1C (configuration not stated)	-0.73	i	-2	i	i	i	·	·	·	·
CC1(C)CC(=O)C2=C(C1)N1C(=C(C#N)C2c2ccc(Cl)cc2)N=C(N)c2ccccc21 (configuration not stated)	-0.04	i	-11	i	i	8*	74*	0.41	77%*	70%*
CSCCC(NC(=O)c1ccco1)C(=O)Nc1ccncc1 (configuration not stated)	-0.54	i	-8	i	i	i	·	·	·	·
O=C(CN1C(=O)NC2(CCc3ccccc32)C1=O)c1ccc(Br)cc1 (configuration not stated)	-0.03	i	-6	i	i	i	·	·	·	·
O=C(NCC1(c2ccccc2)CCCC1)C1(c2ccccc2)CCCC1	-0.17	i	-5	i	i	6*	112*	0.41	108%*	152%*	KCNQ1 APC inh=i
CCOC(=O)C(C)On1c(-c2ccccc2)nc2ccc([N+](=O)[O-])cc21 (configuration not stated)	-1.4	i	-16	i	i	i	·	·	·	·
CN(CC(=O)Nc1ccccc1Br)CC(=O)Nc1ccccc1-c1ccccc1	·	·	·	·	i	·	·	·	·	·
CCSc1nc(C2CC2)cc(-c2ccco2)c1C#N	0.32	i	-12	i	i	i	·	·	·	·
CCOc1ccccc1NC(=O)CSCC(=O)Nc1ccccc1	-3.7	i	-8	i	i	i	·	·	·	·
CCN1CCN(CCNC(=O)c2ccc(/C=C3/Sc4ccccc4N(Cc4cccc(Cl)c4)C3=O)cc2)CC1	-5.1*	i	-33	i	i	14*	80*	0.34*	97%*	145%*
COc1cc(CNCCSc2nnnn2C)cc(Br)c1OCc1ccccc1F	-0.09	i	-14	i	i	i	·	·	·	·
SMILES	Kir21 inh	KCNK9 block	hERG rescue	KCNQ1 pot	KCNK3 block	KCNQ1 inh	KCNQ1 inh valid	CHO KCNQ1 ctr	KCNQ2 inh	KCNQ1-KCNE1 inh	others
Cc1[nH]n(-c2ccccc2)c(=O)c1N=Nc1ccc(C(=O)O)cc1	-0.21	i	-1	i	i	i	·	·	·	·
CCc1noc(C)c1C(=O)N1CCCSC1=Nc1ccccc1C(C)C	-1.9	i	-9	i	i	6*	84*	0.39	106%*	104%*
O=C(NCc1ccccc1)C1=C[C@H](c2ccc3c(c2)OCO3)C[C@H](OCc2ccc(CO)cc2)O1	-0.64	i	-22	i	i	i	·	·	·	·
O=c1c2sc3nc(N4CCOCC4)c4c(c3c2ncn1CCc1ccccc1)CCCC4	1	i	-10	i	i	9*	102*	0.44	92%*	103%*	KCNQ1 APC inh=i
N#Cc1c(-c2cccs2)nc(SCc2ccc(Cl)cc2)[nH]c1=O	-0.17	i	-12	i	i	8*	0	0.56	i	i
OC(COc1ccc(Br)cc1)CN1CCC(Cc2ccccc2)CC1 (configuration not stated)	-0.04	i	-20	i	i	i	·	·	·	·
CC(=O)N1N=C(c2ccccc2)OC1(C)CC(=O)Nc1ccccc1 (configuration not stated)	0.27	i	-9	i	i	i	·	·	·	·
O=C(NC1CCCCC1)C(c1ccco1)N(C(=O)C(F)(F)F)C1CC1 (configuration not stated)	0	i	-9	i	i	6*	74*	0.47	i	100%*
